Shown are actives, neighbours in structure and some others; about 2.2% of the full set was active somewhere.
NadD inh: inhibitors of Staphylococcus aureus NadD; purified NadD enzyme, colorimetric absorbance read-out; inhibition, % at 20 µM; 0.78% of 360,000 active; in the data active = inhibition above about 26%
rCAG binder: molecules binding r(CAG) RNA repeats. 1.3% of 370,000 active. r(CAG) RNA repeat, TO-PRO-1 dye displacement fluorescence. inhibition, % at 3 µM;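 active = inhibition above the plate cutoff, the mean of all test compounds on that plate plus 3 SD, cut at about 35% in these data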;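 note: 0% = DMSO alone and 100% = 100 µM mitoxantrone as full dye displacement; higher means more dye released from RNA so lower well fluorescence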
ASAP1 GAP inh: inhibitors of human ASAP1 ArfGAP activity. Q9ULH1. AID 624377. inhibition, % at 16.5 µM. 0.19% of 360,000 active. ASAP1-stimulated ARF1 GTP hydrolysis, GDP FP detection; in the data active = inhibition above about 25%;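 note: 0% = vehicle with enzyme and substrate and 100% = no enzyme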
Target sequence (Q9ULH1 325-724 limits assumed): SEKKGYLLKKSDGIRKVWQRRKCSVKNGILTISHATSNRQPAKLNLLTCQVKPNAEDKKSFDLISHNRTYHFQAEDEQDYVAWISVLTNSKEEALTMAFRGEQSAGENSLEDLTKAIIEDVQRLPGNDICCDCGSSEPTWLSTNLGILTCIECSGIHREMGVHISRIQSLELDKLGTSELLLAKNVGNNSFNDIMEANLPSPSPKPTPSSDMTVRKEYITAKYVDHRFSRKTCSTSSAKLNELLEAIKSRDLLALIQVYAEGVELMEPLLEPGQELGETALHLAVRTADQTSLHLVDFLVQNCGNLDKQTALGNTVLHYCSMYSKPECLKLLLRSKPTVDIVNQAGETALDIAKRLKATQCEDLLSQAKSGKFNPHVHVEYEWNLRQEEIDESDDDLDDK
ARFGAP1 inhibitor: inhibits rat ARF GTPase activating protein 1 | Q62848 | inhibition, % at 16.5 µM | AID 651572 | Arfgap1-stimulated ARF1 GTP hydrolysis, GDP FP detection | 0.26% of 360,000 active;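 active = inhibition above a per-plate limit, mean inhibition of low control wells plus 3 SD, cut at about 25% in these data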;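 note: 0% = DMSO wells with enzyme and 100% = wells lacking Arfgap1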
Target sequence (Q62848 1-136 limits assumed): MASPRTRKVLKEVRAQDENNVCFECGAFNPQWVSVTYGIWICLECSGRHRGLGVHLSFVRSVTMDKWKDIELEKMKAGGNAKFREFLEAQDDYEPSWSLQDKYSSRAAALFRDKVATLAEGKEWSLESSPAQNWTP
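Material: rat Arfgap1 GAP domain (His6, aa 1-136), purified enzyme. Also added: human ARF1(Δ1-17)-GTP substrate. Compound dosing: 16.5 µM single point, 1.26% DMSO. Timing: enzyme reaction 120 min at 25 °C after 20 min preincubation. Signal: GDP detection by fluorescence polarization. Read-out basis: percent inhibition of GAP-stimulated GDP formation, scaled between DMSO and no-Arfgap1 medians.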
NadD conf: NadD (S. aureus) inhibition, single concentration confirmation; purified S. aureus NadD, colorimetric enzyme assay; shares compounds with NadD inh; inhibition, % at 20 µM; 13% of 2,000 active; in the data active = inhibition mostly above about 42%, no sharp cut-off; inactive = mostly below about 42%
Numbers without * were called inactive; / = no result given.

SMILES | NadD inh | rCAG binder | ASAP1 GAP inh | ARFGAP1 inhibitor | NadD conf
COc1ccc(-c2csc3ncnc(N4CCN(S(=O)(=O)c5cccc(C(F)(F)F)c5)CC4)c23)cc1 | 17 | 4 | 8 | 19 | /
COc1ccccc1NC(=O)c1c(Nc2ccccc2F)sc(C(=O)Nc2cccc(Cl)c2)c1N | 43* | 28 | 17 | 18 | 41
C[C@H]1CN([C@@H](C)CO)C(=O)c2cc(C#Cc3cccnc3)cnc2O[C@H]1CN(C)Cc1ccc(F)cc1 | 39* | 4 | 12 | -5 | 16
COC(=O)c1ccc2c(c1)N(Cc1nc(-c3ccc(Cl)cc3)oc1C)C(=O)C1CCCN21 (centres undefined) | 45* | 12 | -7 | 2 | 19
CC1(C)C=Cc2c(c3c(c4c(=O)c(-c5ccc(O)cc5)coc24)OC(C)(C)CC3)O1 | 27 | 7 | 5 | -1 | /
O=C(Nc1ccccc1)c1cc(C2CCCCN2C(=O)CCc2ccccc2)on1 (centres undefined) | -3 | 2 | 6 | 6 | /
CCc1nnc(NS(=O)(=O)c2ccc(NC(=O)c3cc4ccccc4oc3=O)cc2)s1 | / | 2 | -8 | 0 | /
Nc1cc(N)cc(C(=O)OCC(=O)Nc2cc(S(=O)(=O)N3CCCCC3)ccc2Cl)c1 | 31* | 17 | 16 | -14 | 18
Cc1ccc(-c2csc(/C(C#N)=C(\O)CCl)n2)cc1 | 11 | 35* | 0 | -10 | /
COc1ccc(-n2c(SCC(=O)N/N=C(/C)c3cccc(O)c3)nc3ccccc3c2=O)cc1 | / | 8 | / | / | /
CCOc1ccc(-n2c(COc3ccccc3)nnc2SCC(=O)Nc2ccc(OCc3ccccc3)cc2)cc1 | / | 10 | / | / | /
CCc1ccc(NC(=O)C(C)OC(=O)c2cc(=O)[nH]c3ccc(S(=O)(=O)Nc4ccc(F)cc4)cc23)cc1 (centres undefined) | 34* | 9 | 3 | 2 | 17
CCNC(=O)C1(C)CCCN(C(=O)c2cc(-c3ccccc3)cs2)C1 (centres undefined) | 4 | -1 | -9 | -2 | /
Cc1ccc(NC(=S)N(CCN2CCCCC2)Cc2ccco2)cc1 | -17 | -2 | 16 | 8 | /
C=CCN(CC#CCN(C)C(=O)c1cccn1C(=O)OC(C)(C)C)Cc1ccc(OC)cc1OC | / | -2 | / | / | /
COCCCN1C(=O)C(CC(=O)NCc2cccs2)CC(C(=O)N2CCCCCC2)=C1C (centres undefined) | 12 | 0 | 4 | 6 | /
COC(=O)C1(C(=O)OC)c2ccccc2N(S(=O)(=O)c2ccc(C)cc2)C1CC(=O)c1ccccc1 (centres undefined) | / | 4 | 8 | -7 | /
O=C(Nc1ccccc1C(=O)O)c1ccc(NC(=O)c2ccc(Br)o2)cc1 | -6 | / | / | / | /
CC(C)C[C@H]1CN(CCCC[C@@H]2CNC(=O)C(=O)N2CC2CCCCC2)C(=O)C(=O)N1Cc1ccccc1 | 21 | -3 | 1 | -2 | /
O=C1O[C@H]([C@@H](O)CO)C(O)=C1O | 35* | -2 | 9 | 5 | 2
COCCn1c(=NC(=O)c2ccc(S(=O)(=O)N3CCc4ccccc4C3)cc2)sc2cc(S(N)(=O)=O)ccc21 | 71* | 34 | 3 | 0 | 36
O=C(Cc1cc(=O)[nH][nH]1)N/N=C/C=C/c1ccccc1 | 34* | 29 | 15 | 18 | 64*
COC(=O)CCC(=O)Nc1ccc(S(=O)(=O)Nc2cc(OC)nc(OC)n2)cc1 | 0 | 0 | 11 | -2 | /
CSc1ccccc1NC(=O)Nc1cccc(Cl)c1 | 2 | 7 | 11 | 3 | /
O=C(Nc1cccc(C(F)(F)F)c1)Nc1nnc([C@H]2C[C@H](O)[C@@H](CO)O2)s1 | -1 | 19 | 4 | 5 | /
SMILES | NadD inh | rCAG binder | ASAP1 GAP inh | ARFGAP1 inhibitor | NadD conf
CCCCOc1ccccc1NC(=O)CC1Nc2ccccc2NC1=O (centres undefined) | 31* | 17 | 5 | 8 | 34
COc1cccc(C2C(C#N)=C(N)OC3=C2C(=O)CC(c2ccco2)C3)c1OCc1ccc(F)cc1 (centres undefined) | 31* | 20 | 10 | -7 | 16
Cc1c(Cl)ccc2c(C(=O)Nc3cc(C(C)(C)C)on3)cc(-c3ccccn3)nc12 | 34* | 5 | 2 | 2 | 11
Nc1c(S(=O)(=O)c2ccccc2)c2nc3ccccc3nc2n1/N=C/c1ccco1 | 37* | 27 | 7 | 9 | 4
O=C(O)c1ccc(Nc2nc(-c3ccc([N+](=O)[O-])cc3)nc3ccccc23)cc1 | 9 | 13 | 3 | 14 | /
Cc1ccc(-n2c(O)c(/C=C3/C(c4ccccc4)=Nc4ccccc43)c(=O)[nH]c2=O)cc1 | 6 | 3 | -8 | -1 | /
CCc1cc2c(cc3c(=O)n(CC(=O)NCCCN4CCCCCC4)nc(CC)n32)s1 | 31* | 6 | 5 | -3 | -13
COc1ccccc1-c1cc(C(=O)N/N=C/c2ccc(C)s2)c2ccccc2n1 | 32* | 8 | 5 | 13 | 16
CC(=O)Oc1ccc(-c2csc(Nc3ccc(S(N)(=O)=O)cc3)n2)cc1 | -2 | 13 | 1 | -12 | /
COC(=O)C[C@@H]1CC[C@H]2[C@H](COc3ccc(NC(=O)c4cccc(C(F)(F)F)c4)cc3C(=O)N2C)O1 | / | 4 | / | / | /
COCCn1c(C)cc(C2=NNC(=Nc3ccccc3F)SC2)c1C | 38* | 15 | 0 | -5 | 17
O=C(c1ccco1)[C@@H]1[C@@H]2C(=O)N(c3ccc(F)cc3)C(=O)[C@@H]2[C@H]2C=Cc3ccccc3N21 | 12 | 22 | 0 | -5 | /
CCOc1ccccc1NC(=O)C1CCN(c2nc(-c3ccc(OC)cc3)no2)CC1 | -10 | 3 | -7 | 2 | /
CCOc1ccc2c(ccc(/C=C/c3cc(C)c4cccnc4c3O)[n+]2C)c1 | 55* | / | / | / | 89*
N#CCC[C@H]1CC[C@]2(CCCN(C(=O)C3CCCCC3)C2)O1 | / | 1 | / | / | /
CCN(CC)c1ccc(NC(=O)Cn2c(C(C)NC(=O)c3ccc(C)cc3)nc3ccccc32)cc1 (centres undefined) | 34* | -1 | 10 | -7 | 2
CCOc1ccc(-n2c(=S)sc3c(=O)[nH]c(SCC(=O)N4CCC(C)CC4)nc32)cc1 | 21 | 15 | 1 | -9 | /
O=C(Nc1cccc(Cl)c1)c1nc[nH]c1C(=O)NCCCCNC(=O)c1[nH]cnc1C(=O)Nc1cccc(Cl)c1 | 31* | 1 | 10 | -2 | 5
Cc1cc2c(N)cccc2nn1 | 37* | -9 | 0 | -3 | 0
O=C(NCc1ccc(/C=N\NC(=O)C(=O)Nc2ccccc2Br)o1)C(=O)Nc1ccccc1 | 36* | 5 | 4 | -6 | 8

Bioassay records deposited in PubChem by several laboratories.
